ChEMBL document CHEMBL4265975, “Synthesis, biological evaluation and molecular modeling of a novel series of fused 1,2,3-triazoles as potential anti-coronavirus agents” (Bioorg Med Chem Lett, 2018)

What was measured:
[1] = Selectivity index, ratio of MCC for HEL cells to EC50 for acyclovir-resistant TK-defecient Herpes simplex virus 1 KOS infected in HEL cells; assay type: toxicity, cell-based; conditions: human, read-out: Selectivity Index
In short: (§1)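 SI is MCC divided by EC50. […] MCC was measured in parallel on HEL cells seeded at 5 x 10^3 cells/well, as the lowest concentration causing microscopically visible alteration of cell morphology. The top concentration tested was 100 µM.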

[2] = Selectivity index, ratio of MCC for HEL cells to EC50 for Human adenovirus 2 infected in HEL cells; assay type: toxicity, cell-based; conditions: read-out: Selectivity Index; in short: as §1
[3] = Selectivity index, ratio of MCC for HEL cells to EC50 for Vaccinia virus infected in HEL cells; assay type: toxicity, cell-based; conditions: human, read-out: Selectivity Index; in short: as §1
Human alphaherpesvirus 1 [4] = test: Antiviral activity against Herpes simplex virus 1 KOS infected in human HEL cells assessed as inhibition of virus-induced cytopathic effect after 3 days by microscopic method; assay type: functional, organism-based; conditions: Human alphaherpesvirus 1, KOS, 72 h
Human alphaherpesvirus 2 = test: Antiviral activity against Human herpesvirus 2 strain G infected in human HEL cells assessed as inhibition of virus-induced cytopathic effect after 3 days by microscopic method; assay type: functional, organism-based; conditions: Human alphaherpesvirus 2, strain G, 72 h
Vaccinia virus = test: Antiviral activity against Vaccinia virus infected in human HEL cells assessed as inhibition of virus-induced cytopathic effect after 3 days by microscopic method; assay type: functional, organism-based; conditions: Orthopoxvirus vaccinia, 72 h
Human alphaherpesvirus 1 [5] = test: Antiviral activity against acyclovir-resistant TK-defecient Herpes simplex virus 1 KOS infected in human HEL cells assessed as inhibition of virus-induced cytopathic effect after 3 days by microscopic method; assay type: functional, organism-based; conditions: Human alphaherpesvirus 1, KOS, 72 h
Human adenovirus 2 = test: Antiviral activity against Human adenovirus 2 infected in human HEL cells assessed as inhibition of virus-induced cytopathic effect after 3 days by microscopic method; assay type: functional, organism-based; conditions: Human mastadenovirus C, 72 h
In short: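 HEL cells were infected with adenovirus 2 for 2 h. Residual virus was then removed and the cells were incubated with medium containing graded compound concentrations for 3 days at 37°C. Virus-induced cytopathogenicity was scored microscopically.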

[6] = Selectivity index, ratio of MCC for HEL cells to EC50 for Herpes simplex virus 2 strain G infected in HEL cells; assay type: toxicity, cell-based; conditions: human, read-out: Selectivity Index; in short: as §1
Human coronavirus 229E = test: Antiviral activity against Human coronavirus 229E infected in HEL cells assessed as reduction in virus-induced pathogenicity after 3 days by microscopic method; assay type: functional, organism-based; conditions: 72 h
[7] = Selectivity index, ratio of MCC for HEL cells to EC50 for Herpes simplex virus 1 KOS infected in HEL cells; assay type: toxicity, cell-based; conditions: human, read-out: Selectivity Index; in short: as §1
[8] = Cytotoxicity against HEL cells assessed as alteration in cell morphology after 3 days by microscopic method; assay type: cell-based; conditions: human
In short: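 HEL cells were seeded at 5 x 10^3 cells/well and exposed to graded compound concentrations, up to 100 μM, in parallel with the antiviral assay. Cell morphology was examined by light microscopy. MCC is the minimum concentration causing a microscopically detectable alteration of normal cell morphology.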

[9] = Selectivity index, ratio of MCC for HEL cells to EC50 for Human coronavirus 229E infected in HEL cells; assay type: toxicity, cell-based; conditions: read-out: Selectivity Index; in short: as §1

SMILES	selectivity ratio [1]	selectivity ratio [2]	selectivity ratio [3]	EC50 (Human alphaherpesvirus 1 [4])	EC50 (Human alphaherpesvirus 2)	EC50 (Vaccinia virus)	EC50 (Human alphaherpesvirus 1 [5])	EC50 (Human adenovirus 2)	selectivity ratio [6]	EC50 (Human coronavirus 229E)	selectivity ratio [7]	MCC at 72 h [8]	selectivity ratio [9]
c1ccc(N2CCc3c(nnn3CC3CC3)C2)cc1	> 8	> 8	> 8	> 100 µM	> 100 µM	> 100 µM	> 100 µM	> 100 µM	> 8	> 100 µM	> 8	> 100 µM	> 8
CCOC(=O)C1(Cc2ccccc2)CN(c2ccccc2)Cc2nnn(Cc3ccccc3)c21 (stereo not drawn)	> 8	> 8	> 8	> 100 µM	> 100 µM	> 100 µM	> 100 µM	> 100 µM	> 8	> 100 µM	> 8	≥ 20 µM	> 8
CCOC(=O)C1(Cc2ccc(F)cc2)CN(c2ccccc2)Cc2nnn(Cc3cccc(F)c3)c21 (stereo not drawn)	> 8	> 8	> 8	> 100 µM	> 100 µM	> 100 µM	> 100 µM	> 100 µM	> 8	> 100 µM	> 8	> 100 µM	> 8
CCOC(=O)C1(Cc2ccccc2)CN(c2ccccc2)Cc2nnn(Cc3ccco3)c21 (stereo not drawn)	> 8	> 8	> 8	> 100 µM	> 100 µM	> 100 µM	> 100 µM	> 100 µM	> 8	> 100 µM	> 8	100 µM	> 8
CCOC(=O)C1(Cc2ccccc2)CN(c2ccccc2)Cc2nnn(Cc3cccc(F)c3)c21 (stereo not drawn)	> 8	> 8	> 8	> 100 µM	> 100 µM	> 100 µM	> 100 µM	> 100 µM	> 8	> 100 µM	> 8	≥ 100 µM	> 8
CCOC(=O)C1(Cc2ccccc2)CN(c2ccccc2)Cc2nnn(CCc3ccc(OC)cc3)c21 (stereo not drawn)	> 8	> 8	> 8	> 100 µM	> 100 µM	> 100 µM	> 100 µM	> 100 µM	> 8	> 100 µM	> 8	≥ 20 µM	> 8
COc1cccc(CCn2nnc3c2CCN(c2ccc(C(F)(F)F)cc2)C3)c1	> 8	> 8	> 8	> 100 µM	> 100 µM	> 100 µM	> 100 µM	16 µM	> 8	> 100 µM	> 8	> 100 µM	> 8
CCOC(=O)C1(Cc2ccccc2)CN(c2ccccc2)Cc2nnn(CCc3cc4ccccc4[nH]3)c21 (stereo not drawn)	> 8	> 8	> 8	> 100 µM	> 100 µM	> 100 µM	> 100 µM	> 100 µM	> 8	9.45 µM	> 8	> 100 µM	> 8
CCCCCCn1nnc2c1CCN(c1ccccc1)C2	> 8	> 8	> 8	> 100 µM	> 100 µM	> 100 µM	> 100 µM	> 100 µM	> 8	> 100 µM	> 8	> 100 µM	> 8
CCOC(=O)C1(Cc2ccccc2)CN(c2ccccc2)Cc2nnn(Cc3ccc(Cl)c(Cl)c3)c21 (stereo not drawn)	> 8	> 8	> 8	> 100 µM	> 100 µM	> 100 µM	> 100 µM	> 100 µM	> 8	> 100 µM	> 8	> 100 µM	> 8
CCOC(=O)C1(Cc2ccccc2)CN(c2ccccc2)Cc2nnn(Cc3ccc(Cl)cc3)c21 (stereo not drawn)	> 8	> 8	> 8	> 100 µM	> 100 µM	> 100 µM	> 100 µM	> 100 µM	> 8	> 100 µM	> 8	> 100 µM	> 8
CCOC(=O)C1(Cc2ccc(F)cc2)CN(c2ccccc2)Cc2nnn(Cc3ccc(Cl)c(Cl)c3)c21 (stereo not drawn)	> 8	> 8	> 8	> 100 µM	> 100 µM	> 100 µM	> 100 µM	> 100 µM	> 8	9.45 µM	> 8	> 100 µM	> 8
COc1ccccc1CCn1nnc2c1CCN(c1ccccc1)C2	> 8	> 8	> 8	> 100 µM	> 100 µM	> 100 µM	> 100 µM	> 100 µM	> 8	> 100 µM	> 8	≥ 100 µM	> 8
CCCCCCn1nnc2c1CCN(c1ccc(C(F)(F)F)cc1)C2	> 8	> 8	> 8	> 100 µM	> 100 µM	> 100 µM	> 100 µM	> 100 µM	> 8	> 100 µM	> 8	> 100 µM	> 8
Nc1ccn([C@H]2CC[C@@H](CO)O2)c(=O)n1 [ZALCITABINE]	–	–	–	–	–	–	–	50 µM	–	–	–	> 250 µM	–
CCOC(=O)C1(Cc2ccccc2)CN(c2ccccc2)Cc2nnn(Cc3ccc(OC)cc3)c21 (stereo not drawn)	> 8	> 8	> 8	> 100 µM	> 100 µM	> 100 µM	> 100 µM	> 100 µM	> 8	> 100 µM	> 8	> 100 µM	> 8
COc1ccc(CCn2nnc3c2CCN(c2ccccc2)C3)cc1	> 8	> 8	> 8	> 100 µM	> 100 µM	> 100 µM	> 100 µM	> 100 µM	> 8	> 100 µM	> 8	> 100 µM	> 8
CCOC(=O)C1(Cc2ccccc2)CN(c2ccccc2)Cc2nnn(CCc3ccccc3OC)c21 (stereo not drawn)	> 8	> 8	> 8	> 100 µM	> 100 µM	> 100 µM	> 100 µM	> 100 µM	> 8	> 100 µM	> 8	≥ 100 µM	> 8
CCCCCCCCn1nnc2c1C(Cc1ccccc1)(C(=O)OCC)CN(c1ccccc1)C2 (stereo not drawn)	> 8	> 8	> 8	> 100 µM	> 100 µM	> 100 µM	> 100 µM	> 100 µM	> 8	> 100 µM	> 8	≥ 20 µM	> 8
Nc1nc2c(ncn2COC(CO)CO)c(=O)[nH]1 [GANCICLOVIR]	–	–	–	–	–	> 100 µM	–	–	–	–	–	> 100 µM	–
Nc1ccn(C[C@@H](CO)OCP(=O)(O)O)c(=O)n1 [CIDOFOVIR]	–	–	–	4.5 µM	3.4 µM	85 µM	2.8 µM	22 µM	–	–	–	> 250 µM	–
O=c1[nH]c(=O)n([C@H]2C[C@H](O)[C@@H](CO)O2)cc1/C=C/Br [BRIVUDINE]	–	–	–	–	–	3.8 µM	–	–	–	–	–	> 250 µM	–
Nc1nc2c(ncn2COCCO)c(=O)[nH]1 [ACYCLOVIR]	–	–	–	–	–	> 250 µM	–	–	–	–	–	> 250 µM	–
